These results are taken from ChEMBL document CHEMBL1687879, “Synthesis, glucose uptake activity and structure-activity relationships of some novel glitazones incorporated with glycine, aromatic and alicyclic amine moieties via two carbon acyl linker” (2011).

Holding throughout (type): functional, Diaphragm
Assay [1] in a line: Antidiabetic activity in rat hemidiaphragm assessed as glucose uptake at 2 mg after 45 mins in absence of insulin. In a few lines: (§1)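 Isolated rat hemi-diaphragm in Tyrode, test agent at 1 mg or 2 mg with or without insulin; 45 min incubation at 21 °C, shaking at 60 cycles/min. Medium glucose measured by GOD/POD enzymatic method; uptake expressed as mg/dl/45 min. Run in triplicate, mean ± SEM; groups compared by one-way ANOVA with Dunnett's post-test.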

Assay [2] is described as follows: Antidiabetic activity in rat hemidiaphragm assessed as glucose uptake at 1 mg after 45 mins in absence of insulin. In a few lines:
as §1

The nature of assay [3]: Antidiabetic activity in rat hemidiaphragm assessed as glucose uptake at 2 mg after 45 mins in presence of insulin. The procedure, abridged: as §1
Assay [4] is described as follows: Antidiabetic activity in rat hemidiaphragm assessed as glucose uptake at 1 mg after 45 mins in presence of insulin. In a few lines:
as §1

Turning to `O=C(CN1C(=O)S/C(=C\c2ccc(Cl)cc2)C1=O)Nc1ccccc1`, the Activity in assay [1] was found to be 16.9 mg/dL; in assay [2], 16.83 mg/dL; in assay [3], 36.66 mg/dL; in assay [4] it was 36.03 mg/dL.

On to `O=C(CN1C(=O)S/C(=C\c2ccccc2Cl)C1=O)Nc1ccccc1`, for which the Activity was determined as 14.03 mg/dL in assay [1], 13.81 mg/dL in assay [2], 27.16 mg/dL in assay [3] and 26.03 mg/dL in assay [4].

Turning to `O=C(CN1C(=O)S/C(=C\c2cccc(Cl)c2)C1=O)Nc1ccccc1`, the Activity in assay [1] amounted to 17.63 mg/dL; in assay [2] it was 17.83 mg/dL; in assay [3], 40.5 mg/dL; in assay [4] it was 39 mg/dL.

With `CCOC(=O)CNC(=O)CN1C(=O)S/C(=C\c2ccc(OC)cc2)C1=O`, the Activity amounted to 18.79 mg/dL in assay [1], 18.28 mg/dL in assay [2], 43.07 mg/dL in assay [3] and 41.5 mg/dL in assay [4].

On to `O=C(COc1ccc(/C=C2\SC(=O)NC2=O)cc1)Nc1ccccc1`, for which the Activity in assay [1] came to 18.5 mg/dL; in assay [2] it was 18.46 mg/dL; in assay [3], 42.69 mg/dL; in assay [4], 41.16 mg/dL.

Regarding `O=C(COc1ccc(/C=C2\SC(=S)NC2=O)cc1)Nc1ccccc1`, the Activity in assay [1] turned out to be 16.33 mg/dL; in assay [2], 16.16 mg/dL; in assay [3], 35.33 mg/dL; in assay [4], 34.66 mg/dL.

In the case of `CCc1cccc(CC)c1NC(=O)COc1ccc(/C=C2\SC(=S)NC2=O)cc1`, the Activity was 15.66 mg/dL in assay [1], 14.5 mg/dL in assay [2], 28.5 mg/dL in assay [3] and 28.83 mg/dL in assay [4].

Take `CCc1cccc(CC)c1NC(=O)COc1ccc(/C=C2\SC(=O)NC2=O)cc1`: the Activity in assay [1] came out at 15 mg/dL; in assay [2], 15.82 mg/dL; in assay [3] it was 29.8 mg/dL; in assay [4] it was 29 mg/dL.

Take `COc1ccc(NC(=O)COc2ccc(/C=C3\SC(=O)NC3=O)cc2)cc1`: the Activity in assay [1] was 16.83 mg/dL; in assay [2] it was 16.66 mg/dL; in assay [3], 35.66 mg/dL; in assay [4], 34.16 mg/dL.

For `COc1ccc(NC(=O)COc2ccc(/C=C3\SC(=S)NC3=O)cc2)cc1`, the Activity in assay [1] worked out at 17.01 mg/dL; in assay [2], 16.91 mg/dL; in assay [3], 37.09 mg/dL; in assay [4], 35 mg/dL.

As to `Cc1ccc(NC(=O)COc2ccc(/C=C3\SC(=O)NC3=O)cc2)cc1`, the Activity in assay [1] was 16.16 mg/dL; in assay [2], 16 mg/dL; in assay [3] it was 33.5 mg/dL; in assay [4], 33.83 mg/dL.

For `Cc1ccc(NC(=O)COc2ccc(/C=C3\SC(=S)NC3=O)cc2)cc1`, the Activity was determined as 16.56 mg/dL in assay [1], 15.33 mg/dL in assay [2], 34.16 mg/dL in assay [3] and 33.79 mg/dL in assay [4].

With `COc1ccc(/C=C2\SC(=O)N(CC(=O)Nc3ccccc3)C2=O)cc1`, the Activity was determined as 19.66 mg/dL in assay [1], 18.71 mg/dL in assay [2], 43.9 mg/dL in assay [3] and 42.16 mg/dL in assay [4].

Regarding `O=C(CN1C(=O)S/C(=C\c2ccc(Cl)cc2Cl)C1=O)Nc1ccccc1`, the Activity in assay [1] was 18.5 mg/dL; in assay [2], 18.33 mg/dL; in assay [3], 42.44 mg/dL; in assay [4], 41.93 mg/dL.

`O=C(CN1C(=O)S/C(=C\c2ccccc2O)C1=O)Nc1ccccc1`: the Activity in assay [1] stood at 18.33 mg/dL; in assay [2] it was 18 mg/dL; in assay [3], 42.26 mg/dL; in assay [4] it was 41.85 mg/dL.

In the case of `O=C(CN1C(=O)S/C(=C\C=C\c2ccccc2)C1=O)Nc1ccccc1`, the Activity was determined as 16.16 mg/dL in assay [1], 15 mg/dL in assay [2], 36.66 mg/dL in assay [3] and 36.16 mg/dL in assay [4].

On to `O=C(CN1C(=O)S/C(=C\c2ccccc2)C1=O)Nc1ccccc1`, for which the Activity in assay [1] was 18 mg/dL; in assay [2], 17.72 mg/dL; in assay [3] it was 39 mg/dL; in assay [4], 38.3 mg/dL.

As for `O=C(CN1C(=O)S/C(=C\c2ccco2)C1=O)Nc1ccccc1`, the Activity in assay [1] came out at 15.86 mg/dL; in assay [2], 15.66 mg/dL; in assay [3], 32.29 mg/dL; in assay [4] it was 32.16 mg/dL.

For `COc1cc(/C=C2\SC(=O)N(CC(=O)Nc3ccccc3)C2=O)ccc1O`, the Activity in assay [1] was 16.96 mg/dL; in assay [2], 15.5 mg/dL; in assay [3], 30.83 mg/dL; in assay [4], 28.5 mg/dL.

As to `CN(CCOc1ccc(CC2SC(=O)NC2=O)cc1)c1ccccn1` (stereo not given) [ROSIGLITAZONE], the Activity in assay [1] came out at 20.36 mg/dL; in assay [2] it was 19 mg/dL; in assay [3] it was 50.33 mg/dL; in assay [4], 48.34 mg/dL.
